Measurements from ChEMBL document CHEMBL1124186, “Synthesis and evaluation of tylosin-related macrolides modified at the aldehyde function: a new series of orally effective antibiotics” (1988).
In brackets after ≈: the same amount, converted by molar mass.

Legend:
Haemophilus influenzae = test: In vitro antimicrobial activity against Haemophilus influenzae.; format: functional
Staphylococcus aureus = test: In vitro antimicrobial activity against Staphylococcus aureus X1; format: functional
Streptococcus pyogenes [1] = test: Effective dose against Streptococcus pyogenes C203 when administered orally; format: functional; conditions: po
How it was run: (§1)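 Mouse protection test: infected mice were dosed twice, at 1 and 5 h postinfection, either subcutaneously or orally. […] The result is expressed as ED50 in mg/kg × 2.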

Streptococcus pyogenes [2] = test: Effective dose against Streptococcus pyogenes C203 when administered sc; format: functional; how it was run: as §1
Streptococcus pyogenes [3] = test: In vivo effective dose against experimental infections in rodent caused by Streptococcus pyogenes C203 when administered sc; format: functional
Streptococcus pneumoniae = test: In vitro antimicrobial activity against Streptococcus pneumoniae; format: functional
[4] = test system: Staphylococcus epidermidis; test: In vitro antimicrobial activity against Staphylococcus epidermidis EPI1; format: functional
Enterococcus faecium = test: In vitro antimicrobial activity against Streptococcus faecium X66; format: functional, streptococcus fae-cium
Streptococcus pyogenes [5] = test: In vitro antimicrobial activity against Streptococcus pyogenes C203; format: functional
Streptococcus pyogenes [6] = test: Antimicrobial activity against Streptococcus pyogenes C203; format: functional
Streptococcus pyogenes [7] = test: In vivo effective dose against experimental infections in rodent caused by Streptococcus pyogenes C203 when administered orally; format: functional; conditions: po

CC[C@H]1OC(=O)C[C@@H](O)[C@H](C)[C@@H](O[C@@H]2O[C@H](C)[C@@H](O)[C@H](N(C)C)[C@H]2O)[C@@H](C)C[C@@H](C)C(=O)/C=C/C(C)=C/[C@@H]1CO[C@@H]1O[C@H](C)[C@@H](O)[C@@H](OC)[C@H]1OC
MIC (Haemophilus influenzae): 8 µg/mL (≈ 10.8 µM)
MIC (Staphylococcus aureus): 0.25 µg/mL (≈ 0.336 µM)
ED50 (Streptococcus pyogenes [1]): 1.6 mg/kg
ED50 (Streptococcus pyogenes [2]): 0.25 mg/kg
ED50 (Streptococcus pyogenes [3]): 1.6 mg/kg
MIC (Streptococcus pneumoniae): 2 µg/mL (≈ 2.69 µM)
MIC [4]: 0.25 µg/mL (≈ 0.336 µM)
MIC (Enterococcus faecium): 8 µg/mL (≈ 10.8 µM)
MIC (Streptococcus pyogenes [5]): 0.25 µg/mL (≈ 0.336 µM)
MIC (Streptococcus pyogenes [6]): 8 µg/mL (≈ 10.8 µM)
ED50 (Streptococcus pyogenes [7]): 8 mg/kg
